Measurements from different studies.
Each line is one published result; the experiments were not run side by side.
INSR: Insulin receptor (INSR, Homo sapiens, UniProt P06213)

O=C(CSc1nc2nccnc2c(=O)n1CCc1ccccc1)Nc1nccs1  inhibition (INSR; enzyme activity, inhibitor; 10 µM): 5%
Cc1ccc(Nc2nccc(N(C)c3ccc4c(C)n(C)nc4c3)n2)cc1S(N)(=O)=O  inhibition (INSR; enzyme activity, inhibitor; 10 µM): 27%
COc1cc2ncnc(Nc3ccc(Oc4ccccc4)cc3C)c2cc1OC  inhibition (INSR; enzyme activity, inhibitor; 1 µM): -1%
CN1CC(Oc2cnc(C#N)cc2-c2ccn3nc(NC(=O)C4CC4)cc3c2)C1  inhibition (INSR; enzyme activity, inhibitor; 1 µM): -2%
Nc1ncnc2occ(-c3ccc(NC(=O)Nc4cc(C(F)(F)F)ccc4F)cc3)c12  remaining signal (INSR; cell-free assay; 20 µM): 3.2%
O=C(NS(=O)(=O)c1ccc(NCC2CCOCC2)c([N+](=O)[O-])c1)c1ccc(N2CCN(Cc3ccc(C(F)(F)F)cc3-c3ccc(Cl)cc3)CC2)cc1Oc1cnc2[nH]ccc2c1  remaining binding (INSR; cell-free assay, competition with immobilised ligand; 1 µM): 89%
CNCc1ccc(-c2cc(-c3nc(-c4ccc(S(=O)(=O)C(C)C)cc4)cnc3N)on2)cc1  inhibition (INSR; enzyme activity, inhibitor; 0.4 µM): 0%
CO[C@@H](C)c1c(Nc2ccc([C@H](N(C)C(=O)C3CCS(=O)(=O)CC3)C(F)(F)F)cc2)cnc2cc(Cl)nn12  remaining binding (INSR; cell-free assay, competition with immobilised ligand; 1 µM): 87%
CCCS(=O)(=O)Nc1ccc(F)c(C(=O)c2c[nH]c3ncc(-c4ccc(Cl)cc4)cc23)c1F  inhibition (INSR; enzyme activity, inhibitor; 1 µM): < 10%
O=C(O)[C@H]1[C@H](Cn2nnc3ccccc3c2=O)CC[C@@H]1C(=O)c1ccc(OCCC2CCOCC2)cc1  remaining binding (INSR; cell-free assay, competition with immobilised ligand; 1 µM): 78%
CNc1cccc2cc(C(=O)Nc3ccc(C(=O)O)cc3)c(=O)[nH]c12  inhibition (INSR; enzyme activity, inhibitor; 10 µM): 5.2%
CNC(=O)c1ccccc1Nc1cc(Nc2ccc(N3CCOCC3)cc2OC)ncc1C(F)(F)F  inhibition (INSR; enzyme activity, inhibitor; 1 µM): > 50%
COc1cc2c(Nc3ccc(Br)cc3F)ncnc2cc1OCC1CCN(C)CC1  remaining signal (INSR; cell-free assay; 0.5 µM): 102%
CSc1nc(C)c(-c2ccnc(Nc3ccc(N4CCOCC4)cc3)c2)[nH]1  inhibition (INSR; cell-free assay, inhibitor; 10 µM): -1.8%
C[C@H](NC(=O)c1cnc2n1[C@](C)(Cc1ccc(C#N)cc1)C(=O)N2c1cc(Cl)c(F)c(Cl)c1)C(=O)NC1(c2ccccn2)CC1  remaining binding (INSR; cell-free assay, competition with immobilised ligand; 1 µM): 100%
Cc1ccc(C(=O)NCc2ccsc2)cc1C#Cc1cn(C(C)C)c2ncnc(N)c12  activity vs control (INSR; enzyme activity, inhibitor; 1 µM): 82%
O=C(NC[C@@H]1[C@H]2CN(C(=O)OCc3cc(C(F)(F)F)cc(C(F)(F)F)c3)C[C@@H]12)c1ccc2[nH]nnc2c1  remaining binding (INSR; cell-free assay, competition with immobilised ligand; 1 µM): 83%
Cc1cc(NC(=O)c2cccc3cc(-c4cccc5[nH]nc(N)c45)ccc23)ccc1F  activity vs control (Insulin receptor, phosphorylated (INSR, Homo sapiens, UniProt P06213); enzyme activity, inhibitor; 0.1 µM): 91%
Cc1nc(C2CCN(C(=O)c3ccc(OC(F)(F)F)cc3N)CC2)c2ncc(N3CCN(C)CC3)cc2n1  remaining binding (INSR; cell-free assay, competition with immobilised ligand; 1 µM): 93%
C[C@@H]1CCN(C(=O)CC#N)C[C@@H]1N(C)c1ncnc2[nH]ccc12  remaining signal (INSR; cell-free assay; 0.5 µM): 101%
CC/C(=N\NC(=O)NCc1cccc(O)c1)c1ccc(O)c(C)c1O  inhibition (INSR; enzyme activity, inhibitor; 0.1 µM): 0.1%
CC(C)c1ccc(NC(=O)c2cccs2)c(-c2nc3ccccc3[nH]c2=O)c1  activity vs control (INSR; enzyme activity, inhibitor; 1 µM): 91%
CSc1cccnc1N1CCN(Cc2nc3ccccc3[nH]2)CC1  remaining binding (INSR; cell-free assay, competition with immobilised ligand; 1 µM): 85%
CN(C)C1CCN(CC#Cc2nn(C3CCCC3)c3nc(NCc4ccccc4)ncc23)C1 (stereo not drawn)  inhibition (INSR; enzyme activity, inhibitor, FRET; 1 µM): 8%
